Results reported in publication PMC11843577 (RSC Medicinal Chemistry, 2025).

What was measured:
full-length TDP1 = full-length TDP1 (Homo sapiens, UniProt Q9NUW8); experiment: TDP1 gel-based fluorescence assay in vitro; type: biochemical
U2OS cell line = experiment: Synergy assay with camptothecin; type: cell-based, human; conditions: compound at 10 μM, 72 h cell viability
Summary of the method: (§1)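 HCT116 colon or U2OS osteosarcoma cells were seeded at 2 × 10³ cells per well and cultured for 72 h in medium containing the test compound together with camptothecin. Viability was read by CellTiter-Glo luminescence, and synergy was judged from these viability data.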

TDP1 in HCT116 cell line = TDP1 in HCT116 cell line (Homo sapiens, UniProt Q9NUW8); experiment: Western blot for TDP1 degradation; type: cell-based; conditions: 5h 10 μM within 6 h, 5h 0.1-100 μM and 5i 10, 100 μM within 24 h
HCT116 cell line = experiment: Synergy assay with camptothecin; type: cell-based, human; conditions: HCT116, compound at 10 μM, 72 h cell viability
Summary of the method: as §1

full-length TDP2 = target: T1, full-length TDP2 (Homo sapiens, UniProt O95551); experiment: TDP2 gel-based fluorescence assay in vitro; type: biochemical; conditions: ratio of IC50 values of TDP2 vs. TDP1
T1 sequence (O95551 1-362): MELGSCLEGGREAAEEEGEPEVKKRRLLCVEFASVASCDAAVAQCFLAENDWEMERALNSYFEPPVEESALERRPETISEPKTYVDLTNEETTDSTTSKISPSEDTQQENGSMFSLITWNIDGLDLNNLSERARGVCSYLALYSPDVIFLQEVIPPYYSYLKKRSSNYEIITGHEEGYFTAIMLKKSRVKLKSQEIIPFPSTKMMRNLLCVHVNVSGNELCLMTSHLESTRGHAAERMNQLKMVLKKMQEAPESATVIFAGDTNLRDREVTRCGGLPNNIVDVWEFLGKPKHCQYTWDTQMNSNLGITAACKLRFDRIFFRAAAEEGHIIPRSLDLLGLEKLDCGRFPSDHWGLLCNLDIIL

full-length TDP1, sequence (Q9NUW8 whole entry): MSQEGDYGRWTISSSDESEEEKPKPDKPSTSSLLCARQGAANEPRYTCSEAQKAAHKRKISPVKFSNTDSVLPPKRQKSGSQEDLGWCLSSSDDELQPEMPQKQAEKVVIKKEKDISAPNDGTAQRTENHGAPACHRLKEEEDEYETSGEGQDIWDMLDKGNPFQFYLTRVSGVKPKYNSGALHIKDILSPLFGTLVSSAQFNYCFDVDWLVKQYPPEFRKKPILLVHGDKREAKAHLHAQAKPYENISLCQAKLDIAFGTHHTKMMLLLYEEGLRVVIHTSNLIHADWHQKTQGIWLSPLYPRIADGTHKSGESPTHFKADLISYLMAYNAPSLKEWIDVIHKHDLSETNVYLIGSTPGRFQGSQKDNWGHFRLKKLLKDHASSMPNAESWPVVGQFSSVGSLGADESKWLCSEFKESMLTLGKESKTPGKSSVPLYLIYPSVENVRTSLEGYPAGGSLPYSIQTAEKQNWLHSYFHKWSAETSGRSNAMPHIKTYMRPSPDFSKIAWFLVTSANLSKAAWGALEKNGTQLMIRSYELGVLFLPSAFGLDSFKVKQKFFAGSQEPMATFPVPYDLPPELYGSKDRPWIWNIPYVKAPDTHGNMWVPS
TDP1 in HCT116 cell line, sequence (Q9NUW8 whole entry): as above

Row | SMILES | TDP1 IC50 (full-length TDP1) | further results
1 | Cc1ncsc1-c1ccc(CNC(=O)[C@@H]2C[C@@H](O)CN2C(=O)[C@@H](NC(=O)COCCOCCOCCn2cc(COc3ccc(-c4nc5cc(-c6ccccc6)ccn5c4Nc4ccc(C(=O)O)cc4)cc3)nn2)C(C)(C)C)cc1 [Compound 5b, 4-((2-(4-((1-((S)-13-((2S,4R)-4-Hydroxy-2-((4-(4-methylthiazol-5-yl)benzyl)carbamoyl)pyrrolidine-1-carbonyl)-14,14-dimethyl-11-oxo-3,6,9-trioxa-12-azapentadecyl)-1H-1,2,3-triazol-4-yl)methoxy)phenyl)-7-phenylimidazo[1,2-a]pyridin-3-yl)amino)benzoic acid] | failed to exhibit TDP1 inhibitory potency within the range tested | –
2 | Cc1ncsc1-c1ccc(CNC(=O)[C@@H]2C[C@@H](O)CN2C(=O)[C@@H](NC(=O)COCCOCCOCCOCCn2cc(COc3ccc(-c4nc5cc(-c6ccccc6)ccn5c4Nc4ccc(C(=O)O)cc4)cc3)nn2)C(C)(C)C)cc1 [Compound 5c, 4-((2-(4-((1-((S)-16-((2S,4R)-4-Hydroxy-2-((4-(4-methylthiazol-5-yl)benzyl)carbamoyl)pyrrolidine-1-carbonyl)-17,17-dimethyl-14-oxo-3,6,9,12-tetraoxa-15-azaoctadecyl)-1H-1,2,3-triazol-4-yl)methoxy)phenyl)-7-phenylimidazo[1,2-a]pyridin-3-yl)amino)benzoic acid] | failed to exhibit TDP1 inhibitory potency within the range tested | –
3 | O=C(COc1cccc2c1C(=O)N(C1CCC(=O)NC1=O)C2=O)NCCCCn1cc(COc2ccc(-c3nc4cc(-c5ccccc5)ccn4c3Nc3ccc(C(=O)O)cc3)cc2)nn1 (stereo not shown) [Compound 5d, 4-((2-(4-((1-(4-(2-((2-(2,6-Dioxopiperidin-3-yl)-1,3-dioxoisoindolin-4-yl)oxy)acetamido)butyl)-1H-1,2,3-triazol-4-yl)methoxy)phenyl)-7-phenylimidazo[1,2-a]pyridin-3-yl)amino)benzoic acid] | did not show TDP1 inhibitory potency within the range tested | –
4 | O=C(COc1cccc2c1C(=O)N(C1CCC(=O)NC1=O)C2=O)NCCCCn1cc(COc2ccc(-c3nc4ccccn4c3Nc3ccc(C(=O)O)cc3)cc2)nn1 (stereo not shown) [Compound 5e, 4-((2-(4-((1-(4-(2-((2-(2,6-Dioxopiperidin-3-yl)-1,3-dioxoisoindolin-4-yl)oxy)acetamido)butyl)-1H-1,2,3-triazol-4-yl)methoxy)phenyl)imidazo[1,2-a]pyridin-3-yl)amino)benzoic acid] | did not show TDP1 inhibitory potency within the range tested | –
5 | O=C(COc1cccc2c1C(=O)N(C1CCC(=O)NC1=O)C2=O)NCCCCn1cc(-c2ccc(-c3nc4ccccn4c3Nc3ccc(C(=O)O)cc3)cc2)nn1 (stereo not shown) [Compound 5g, 4-((2-(4-(1-(4-(2-((2-(2,6-Dioxopiperidin-3-yl)-1,3-dioxoisoindolin-4-yl)oxy)acetamido)butyl)-1H-1,2,3-triazol-4-yl)phenyl)imidazo[1,2-a]pyridin-3-yl)amino)benzoic acid] | did not show TDP1 inhibitory potency within the range tested | –
6 | O=C1CCC(N2C(=O)c3cccc(NCc4cn(Cc5ccc(-c6nc7cc(-c8ccccc8)ccn7c6Nc6ccc(C(=O)O)cc6)cc5)nn4)c3C2=O)C(=O)N1 (stereo not shown) [Compound 5h, 4-((2-(4-((4-(((2-(2,6-Dioxopiperidin-3-yl)-1,3-dioxoisoindolin-4-yl)amino)methyl)-1H-1,2,3-triazol-1-yl)methyl)phenyl)-7-phenylimidazo[1,2-a]pyridin-3-yl)amino)benzoic acid] | – | Synergy in combination with TOP1 inhibitor camptothecin (CPT) (U2OS cell line): failed to show synergy; TDP1 degradation compared with GAPDH (TDP1 in HCT116 cell line): unable to observe degradation effects; Synergy in combination with TOP1 inhibitor camptothecin (CPT) (HCT116 cell line): failed to show synergy
7 | CN(Cc1cn(Cc2ccc(-c3nc4cc(-c5ccccc5)ccn4c3Nc3ccc(C(=O)O)cc3)cc2)nn1)c1cccc2c1C(=O)N(C1CCC(=O)NC1=O)C2=O (stereo not shown) [Compound 5i, 4-((2-(4-((4-(((2-(2,6-Dioxopiperidin-3-yl)-1,3-dioxoisoindolin-4-yl)(methyl)amino)methyl)-1H-1,2,3-triazol-1-yl)methyl)phenyl)-7-phenylimidazo[1,2-a]pyridin-3-yl)amino)benzoic acid] | – | TDP1 degradation compared with GAPDH (TDP1 in HCT116 cell line): unable to observe degradation effects
8 | O=C1CCC(N2C(=O)c3cccc(NCCc4cn(Cc5ccc(-c6nc7cc(-c8ccccc8)ccn7c6Nc6ccc(C(=O)O)cc6)cc5)nn4)c3C2=O)C(=O)N1 (stereo not shown) [Compound 5j, 4-((2-(4-((4-(2-((2-(2,6-Dioxopiperidin-3-yl)-1,3-dioxoisoindolin-4-yl)amino)ethyl)-1H-1,2,3-triazol-1-yl)methyl)phenyl)-7-phenylimidazo[1,2-a]pyridin-3-yl)amino)benzoic acid] | – | TDP1 selectivity (full-length TDP2): 1.4
